Published values gathered from unrelated publications.
Target: Receptor-interacting serine/threonine-protein kinase 1 (RIPK1, Homo sapiens, UniProt Q13546)
Sequence (Q13546 1-671, as in one of the studies): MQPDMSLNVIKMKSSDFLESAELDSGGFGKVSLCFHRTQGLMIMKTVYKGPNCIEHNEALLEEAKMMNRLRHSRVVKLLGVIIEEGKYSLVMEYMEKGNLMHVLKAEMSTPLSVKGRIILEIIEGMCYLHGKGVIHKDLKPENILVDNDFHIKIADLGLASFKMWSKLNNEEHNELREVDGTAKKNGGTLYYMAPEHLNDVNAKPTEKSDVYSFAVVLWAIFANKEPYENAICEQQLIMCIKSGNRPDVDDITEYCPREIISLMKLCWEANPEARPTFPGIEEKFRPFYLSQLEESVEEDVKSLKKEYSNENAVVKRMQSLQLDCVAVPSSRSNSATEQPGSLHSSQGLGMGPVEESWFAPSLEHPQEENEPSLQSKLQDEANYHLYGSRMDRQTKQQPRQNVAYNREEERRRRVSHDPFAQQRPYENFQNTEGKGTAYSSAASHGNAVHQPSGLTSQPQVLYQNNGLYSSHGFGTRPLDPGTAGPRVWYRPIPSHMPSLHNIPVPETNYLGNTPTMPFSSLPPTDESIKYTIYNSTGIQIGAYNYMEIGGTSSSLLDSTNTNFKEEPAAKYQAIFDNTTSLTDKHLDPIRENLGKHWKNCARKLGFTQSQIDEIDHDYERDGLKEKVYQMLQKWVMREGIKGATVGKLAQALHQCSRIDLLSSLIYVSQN

Compound | test | conditions | remaining binding
CN(CCCC(F)(F)F)c1nccc(-c2cnn3ncccc23)n1 | binding | 1 µM | 97%
O=C(NCC1CCOCC1)c1n[nH]cc1NC(=O)c1c(F)cccc1F | binding, competition with immobilised ligand | 1 µM | 94%
CNCc1ccccc1-c1csc([C@@H](C)Nc2nc(C)nc3cc(OC)c(OC)cc23)c1 | cell-free assay, competition with immobilised ligand | 1 µM | 97%
COc1cnc(Nc2cccc(S(N)(=O)=O)c2)nc1N1CCN(c2ccccc2)CC1 | binding, competition with immobilised ligand | 1 µM | 100%
Nc1ncc2c(n1)-c1c([nH]c3ccc(C#CC4CC4)cc13)CCCC2 | binding, competition with immobilised ligand | 1 µM | 100%
COc1cc(-c2cn(C3CCc4c(F)cccc4N(CC(F)(F)F)C3=O)nn2)ccc1-n1cnc(C)c1 (stereo not shown) | cell-free assay, competition with immobilised ligand | 1 µM | 100%
O=C(c1ccc(Nc2nccc(-c3cc4ccccc4s3)n2)cc1)N1CCC(N2CCCC2)CC1 | binding, competition with immobilised ligand | 1 µM | 23%
CN(C)c1ncnc(-c2ccc3nc(Nc4cc(CN5CCN(C(=O)CC(F)(F)F)CC5)ccn4)[nH]c3c2)c1Cl | cell-free assay, competition with immobilised ligand | 1 µM | 93%
CCN1CCN(Cc2ccc(C(=O)Nc3ccc(C)c(Oc4ccc5c(c4)CC(=O)N5)c3)cc2C(F)(F)F)CC1 | binding, competition with immobilised ligand | 1 µM | 86%
CCCCN(CCCC)C(=O)CN1C[C@@H](c2cc(OC)c3c(c2)OCO3)[C@H](C(=O)O)[C@H]1CC(C)(C)CCC | cell-free assay, competition with immobilised ligand | 1 µM | 100%
c1cncc(-c2cccc(Nc3nccc(NC4CCCCC4)n3)c2)c1 | binding, competition with immobilised ligand | 10 µM | 98%
FC(F)(F)Oc1cccc(-c2cnc3ccc(-c4ccncc4)nn23)c1 | binding, competition with immobilised ligand | 5 µM | 81%
O=C(NCCCN1CCOCC1)c1ccc(Nc2ncc(Cl)c(-c3ccc(Cl)s3)n2)cc1 | binding, competition with immobilised ligand | 1 µM | 45%
c1cnn2ncc(-c3ccnc(N4CCC45COC5)n3)c2c1 | binding | 1 µM | 83%
Cc1c(C(=O)O)cc(-c2ccc(C3CCNCC3)cc2)c2ccc(-c3ccc(C(F)(F)F)cc3)cc12 | binding, competition with immobilised ligand | 1 µM | 100%
C[C@@H]1CCN(c2nccc(-c3cnn4ncccc34)n2)C1 | binding | 1 µM | 100%
Cc1cnc(Nc2ccc(C(=O)N3CCC(N4CCCC4)CC3)cc2)nc1-c1cc2ccccc2s1 | binding, competition with immobilised ligand | 1 µM | 1%
CC1CCCN1c1nccc(-c2cnn3ncccc23)n1 (stereo not shown) | binding | 1 µM | 100%
COc1ncc2cc3ccccc3nc2c1C#N | cell-free assay, competition with immobilised ligand | 5 µM | 100%
